Source: ChEMBL document CHEMBL1148356, “Synthesis and biological evaluation of 3-heterocyclyl-7,8,9,10-tetrahydro-(7,10-ethano)-1,2,4-triazolo[3,4-a]phthalazines and analogues as subtype-selective inverse agonists for the GABA(A)alpha5 benzodiazepine binding site” (J Med Chem, 2004)
pKi: −log10 of the molar value. Activity calls are given as the source filed them. No cut-off for these calls is given here.

What was measured:
[1] = molecular target: T1, GABA-A receptor; alpha-5/beta-3/gamma-2 (Homo sapiens, UniProt P18507+P28472+P31644); assay: Binding affinity towards human alpha-5-beta-3-gamma-2 GABA-A receptor using [3H]Ro-151788 expressed in L(tk-) cells; assay type: cell-based
T1 sequence (P18507 whole entry): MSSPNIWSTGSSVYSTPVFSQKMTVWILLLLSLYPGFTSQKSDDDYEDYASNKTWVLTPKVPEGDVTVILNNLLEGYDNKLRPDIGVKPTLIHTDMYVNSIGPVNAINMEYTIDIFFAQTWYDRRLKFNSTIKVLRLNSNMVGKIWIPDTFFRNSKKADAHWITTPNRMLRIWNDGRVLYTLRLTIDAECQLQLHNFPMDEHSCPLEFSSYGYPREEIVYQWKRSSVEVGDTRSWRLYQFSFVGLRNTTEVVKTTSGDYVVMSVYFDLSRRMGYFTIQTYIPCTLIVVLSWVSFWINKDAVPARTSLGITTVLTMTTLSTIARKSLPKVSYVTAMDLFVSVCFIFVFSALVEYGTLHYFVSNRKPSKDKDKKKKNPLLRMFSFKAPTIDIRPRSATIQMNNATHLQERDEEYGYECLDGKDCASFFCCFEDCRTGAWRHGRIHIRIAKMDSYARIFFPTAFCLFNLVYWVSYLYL
T1 sequence (P28472 whole entry): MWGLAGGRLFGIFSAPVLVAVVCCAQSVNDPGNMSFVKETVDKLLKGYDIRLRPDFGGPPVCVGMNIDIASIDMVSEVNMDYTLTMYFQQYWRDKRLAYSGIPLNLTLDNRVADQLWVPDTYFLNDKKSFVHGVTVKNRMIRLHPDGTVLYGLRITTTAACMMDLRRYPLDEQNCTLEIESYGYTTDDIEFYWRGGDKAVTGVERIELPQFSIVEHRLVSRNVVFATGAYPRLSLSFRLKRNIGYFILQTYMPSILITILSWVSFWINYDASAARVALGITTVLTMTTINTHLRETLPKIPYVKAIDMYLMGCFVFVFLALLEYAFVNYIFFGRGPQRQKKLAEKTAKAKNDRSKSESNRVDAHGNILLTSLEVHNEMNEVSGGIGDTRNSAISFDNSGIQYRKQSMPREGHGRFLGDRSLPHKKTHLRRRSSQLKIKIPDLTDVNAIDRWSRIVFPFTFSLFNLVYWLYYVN
T1 sequence (P31644 whole entry): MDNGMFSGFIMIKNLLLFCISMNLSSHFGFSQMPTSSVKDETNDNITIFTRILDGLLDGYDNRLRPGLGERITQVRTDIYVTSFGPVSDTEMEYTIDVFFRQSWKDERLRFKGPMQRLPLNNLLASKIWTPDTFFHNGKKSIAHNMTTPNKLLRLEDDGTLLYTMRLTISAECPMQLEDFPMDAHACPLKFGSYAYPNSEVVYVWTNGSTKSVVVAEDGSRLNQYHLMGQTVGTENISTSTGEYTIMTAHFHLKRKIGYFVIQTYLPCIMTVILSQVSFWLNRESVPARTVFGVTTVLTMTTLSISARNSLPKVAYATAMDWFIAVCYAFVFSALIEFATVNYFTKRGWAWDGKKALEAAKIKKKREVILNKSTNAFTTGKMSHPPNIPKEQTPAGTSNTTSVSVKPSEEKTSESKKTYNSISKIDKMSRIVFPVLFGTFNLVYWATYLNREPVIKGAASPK

[2] = molecular target: T2, GABA-A receptor; alpha-3/beta-3/gamma-2 (Homo sapiens) (UniProt P18507+P28472+P34903); assay: Percent change in electrophysiological response in Xenopus oocytes expressing Alpha3-beta3-gamma2 GABA-A receptor; assay type: functional, cell-based; details: Oocyte
In short: (§1)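 Two-electrode voltage clamp on Xenopus oocytes injected with human GABA-A subunit cDNAs, 24-72 h expression, perfused with modified Barth's medium at pH 7.5, clamped between -40 and -70 mV. The GABA EC20 was titrated against a 3 mM GABA maximum. […] Result is % change of control current, mean ± SE of ≥4 oocytes.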

[3] = molecular target: T3, GABA-A receptor; alpha-1/beta-3/gamma-2 (Homo sapiens) (UniProt P14867+P18507+P28472); assay: Percent change in electrophysiological response in Xenopus oocytes expressing Alpha1-beta3-gamma2 GABA-A receptor; assay type: functional, cell-based; details: Oocyte; in short: as §1
[4] = molecular target: T4, GABA-A receptor; alpha-1/beta-3/gamma-2 (Homo sapiens, UniProt P14867+P18507+P28472); assay: Binding affinity towards human alpha-1-beta-3-gamma-2 GABA-A receptor using [3H]Ro-151788 expressed in L(tk-) cells; assay type: cell-based
T4 sequence (P14867 whole entry): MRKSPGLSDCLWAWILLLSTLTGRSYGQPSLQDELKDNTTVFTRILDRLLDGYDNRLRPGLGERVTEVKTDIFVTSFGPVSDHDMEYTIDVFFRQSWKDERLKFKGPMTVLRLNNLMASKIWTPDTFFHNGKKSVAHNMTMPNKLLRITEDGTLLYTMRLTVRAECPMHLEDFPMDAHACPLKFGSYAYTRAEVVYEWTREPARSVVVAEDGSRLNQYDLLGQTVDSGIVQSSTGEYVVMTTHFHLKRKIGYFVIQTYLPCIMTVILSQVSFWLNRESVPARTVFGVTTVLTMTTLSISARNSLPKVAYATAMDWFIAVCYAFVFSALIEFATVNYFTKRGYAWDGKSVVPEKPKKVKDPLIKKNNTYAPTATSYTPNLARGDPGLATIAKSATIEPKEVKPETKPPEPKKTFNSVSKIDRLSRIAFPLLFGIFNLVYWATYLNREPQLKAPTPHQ
T4 sequence (P18507 whole entry): T1 sequence (P18507 whole entry)
T4 sequence (P28472 whole entry): T1 sequence (P28472 whole entry)

[5] = molecular target: T5, GABA-A receptor; alpha-5/beta-3/gamma-2 (Homo sapiens) (UniProt P18507+P28472+P31644); assay: Percent change in electrophysiological response in Xenopus oocytes expressing Alpha-5-beta-3-gamma-2 GABA-A receptor; assay type: functional, cell-based; details: Oocyte; in short: as §1
[6] = Oral bioavailability in rat; assay type: ADME, organism-based; details: in vivo
In short: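 Male SD rats with jugular cannulas were fasted overnight and dosed either by tail-vein IV bolus or orally (n = 3 per route). Serial jugular blood samples were taken up to 8 h. Plasma was frozen at −20 °C, protein-precipitated with acetonitrile containing internal standard, and quantified by LC-MS/MS.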

[7] = molecular target: T6, GABA-A receptor; alpha-2/beta-3/gamma-2 (Homo sapiens) (UniProt P18507+P28472+P47869); assay: Percent change in electrophysiological response in Xenopus oocytes expressing Alpha2-beta3-gamma2 GABA-A receptor; assay type: functional, cell-based; details: Oocyte; in short: as §1
[8] = molecular target: T7, GABA-A receptor; alpha-3/beta-3/gamma-2 (Homo sapiens, UniProt P18507+P28472+P34903); assay: Binding affinity towards human gamma-aminobutyric-acid A receptor alpha-3-beta-3-gamma-2 using [3H]Ro-151788 expressed in L(tk-) cells; assay type: cell-based
T7 sequence (P18507 whole entry): T1 sequence (P18507 whole entry)
T7 sequence (P28472 whole entry): T1 sequence (P28472 whole entry)
T7 sequence (P34903 whole entry): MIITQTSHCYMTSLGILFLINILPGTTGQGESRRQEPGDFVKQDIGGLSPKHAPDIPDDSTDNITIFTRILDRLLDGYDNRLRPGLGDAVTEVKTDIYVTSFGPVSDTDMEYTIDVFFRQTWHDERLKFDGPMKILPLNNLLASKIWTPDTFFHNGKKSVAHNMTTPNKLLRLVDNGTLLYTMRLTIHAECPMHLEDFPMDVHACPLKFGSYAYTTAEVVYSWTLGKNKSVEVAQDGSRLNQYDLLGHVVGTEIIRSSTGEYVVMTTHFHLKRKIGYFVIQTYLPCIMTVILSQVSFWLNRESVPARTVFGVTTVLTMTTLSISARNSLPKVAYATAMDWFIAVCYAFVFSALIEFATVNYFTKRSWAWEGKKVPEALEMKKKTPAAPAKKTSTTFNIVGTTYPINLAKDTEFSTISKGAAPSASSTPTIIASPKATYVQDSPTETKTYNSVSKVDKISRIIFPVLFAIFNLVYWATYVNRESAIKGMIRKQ

[9] = molecular target: T8, GABA-A receptor; alpha-2/beta-3/gamma-2 (Homo sapiens, UniProt P18507+P28472+P47869); assay: Binding affinity towards human gamma-aminobutyric-acid A receptor alpha-2-beta-3-gamma-2 using [3H]Ro-151788 expressed in L(tk-) cells; assay type: cell-based
T8 sequence (P18507 whole entry): T1 sequence (P18507 whole entry)
T8 sequence (P28472 whole entry): T1 sequence (P28472 whole entry)
T8 sequence (P47869 whole entry): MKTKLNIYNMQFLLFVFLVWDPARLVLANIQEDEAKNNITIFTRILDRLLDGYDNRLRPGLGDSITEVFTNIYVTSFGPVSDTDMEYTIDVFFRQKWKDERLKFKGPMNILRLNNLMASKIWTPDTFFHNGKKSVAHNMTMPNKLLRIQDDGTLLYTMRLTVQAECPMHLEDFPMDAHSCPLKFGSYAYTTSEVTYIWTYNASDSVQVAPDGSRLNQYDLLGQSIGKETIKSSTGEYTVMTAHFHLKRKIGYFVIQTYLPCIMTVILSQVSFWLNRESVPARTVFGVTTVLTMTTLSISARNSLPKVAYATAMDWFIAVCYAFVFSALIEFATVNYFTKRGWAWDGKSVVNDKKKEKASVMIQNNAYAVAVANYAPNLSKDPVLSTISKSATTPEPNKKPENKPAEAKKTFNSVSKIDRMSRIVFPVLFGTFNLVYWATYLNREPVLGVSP

[10] = molecular target: T2, GABA-A receptor; alpha-3/beta-3/gamma-2 (Homo sapiens); assay: Percent maximum change in electrophysiological response in Xenopus oocytes expressing alpha-3-beta-3-gamma-2 GABA-A receptor; assay type: functional, cell-based; details: Oocyte; in short: as §1
[11] = molecular target: T5, GABA-A receptor; alpha-5/beta-3/gamma-2 (Homo sapiens); assay: Percent maximum change in electrophysiological response in Xenopus oocytes expressing alpha-5-beta-3-gamma-2 GABA-A receptor; assay type: functional, cell-based; details: Oocyte; in short: as §1
[12] = molecular target: T6, GABA-A receptor; alpha-2/beta-3/gamma-2 (Homo sapiens); assay: Percent maximum change in electrophysiological response in Xenopus oocytes expressing alpha-2-beta-3-gamma-2 GABA-A receptor; assay type: functional, cell-based; details: Oocyte; in short: as §1
[13] = molecular target: T3, GABA-A receptor; alpha-1/beta-3/gamma-2 (Homo sapiens); assay: Percent maximum change in electrophysiological response in Xenopus oocytes expressing alpha-1-beta-3-gamma-2 GABA-A receptor; assay type: functional, cell-based; details: Oocyte; in short: as §1
Rattus norvegicus = assay: Tested for cognitive performance in rats in delayed matching-to-place version of water maze test at 0.3 mg/kg i.p.; Enhanced performance; assay type: functional, organism-based; set-up: dose 0.3 mg/kg

| SMILES | pKi [1] | Efficacy [2] | Efficacy [3] | pKi [4] | Efficacy [5] | bioavailability [6] | Efficacy [7] | pKi [8] | pKi [9] | Efficacy [10] | Efficacy [11] | Efficacy [12] | Efficacy [13] | Activity (Rattus norvegicus) |
| --- | --- | --- | --- | --- | --- | --- | --- | --- | --- | --- | --- | --- | --- | --- |
| Cc1cccc(COc2nn3c(-c4nc(C)no4)nnc3c3c2C2CCC3CC2)n1 | 8.85 | -21% | -15% | 7.12 | -35% | < 1% | -10% | 7.96 |  |  |  |  |  |  |
| Cc1cccc(COc2nn3c(-c4ccccc4)nnc3c3ccccc23)n1 | 8.89 | -8.3% | 0.7% | 8.72 | 11% |  | -3.8% | 9.48 | 9.00 |  |  |  |  |  |
| CCOC(=O)c1ncn2c1[C@@H]1CCCN1C(=O)c1cc(OC)ccc1-2 |  | -3% | -12% |  | -12% |  | -17% |  |  | -11% | -21% | -26% | -18% |  |
| CC1(C)CC(=O)c2c(SCCO)sc(-c3nccs3)c2C1 |  |  |  |  |  |  |  |  |  |  |  |  |  | Active |
| Cc1cccc(COc2nn3c(-c4cnccn4)nnc3c3c2C2CCC3CC2)n1 | 8.74 | 19% | 12% | 7.08 | -9% |  | 8% | 7.97 | 7.55 |  |  |  |  |  |
| Cc1cccc(COc2nn3c(-c4ccccc4)nnc3c3c2C2CCC3CC2)n1 | 8.52 | 44% | 53% | 6.91 | 14% |  | 35% | 7.63 | 7.35 |  |  |  |  |  |
| Cc1cccc(COc2nn3c(-c4cc(C)on4)nnc3c3c2C2CCC3CC2)n1 |  | -1% | 21% |  | -29% | 3% | 14% |  |  |  |  |  |  |  |
| Cc1noc(-c2nnc3c4c(c(OCc5ccccc5Br)nn23)C2CCC4CC2)n1 | 9.00 | 12% | -12% | 7.23 | -42% |  | -18% | 8.21 | 7.78 |  |  |  |  |  |
